Consider two molecules from ChEMBL document CHEMBL3425495, “Perturbation of the c-Myc-Max protein-protein interaction via synthetic α-helix mimetics” (J Med Chem, 2015).

The test system of one assay is NCI-H460. The experiment in a line: Induction of neutral lipid accumulation in human H460 cells assessed as ratio of mean florescent intensity of compound treated to control cells at 40 uM after 48 hrs by flow cytometry. Type of assay: functional. In a few lines:
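Sub-confluent H460 cells given compound 48 h; trypsinised, washed, stained 30 min at ambient temperature with BODIPY […]/503 (stock 50 µg/ml, 0.9 ml added to 0.1 ml cells); flow cytometry of ≥10⁴ events; mean fluorescence of treated over untreated cells; biological triplicates, ± one standard error.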

In assay [1] the target is T1, c-Myc/Max (Homo sapiens, UniProt P01106+P61244). Particulars: 6.3 to 50 uM.
For assay [2], the target named is T1, c-Myc/Max. The settings on record: 6.3 to 50 uM. The source holds these as a separate data set.
For assay [3], the target named is T1, c-Myc/Max. Nature of the assay: Disruption of human recombinant c-Myc-Max(S)/DNA (unknown origin) binding assessed as complex level at 100 uM by electrophoretic mobility shift assay relative to control. Type of assay: protein-complex assay. In a few lines: (§1)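 Recombinant c-Myc 353–437 bHLH-ZIP with full-length Max(S), or Max(L) alone, from E. coli (His₆ removed by TEV), each 30 nM, with 30 nM HEX-labelled double-stranded oligonucleotide bearing a c-Myc site; buffer 1× PBS pH 7.3, 1 mM EDTA, 0.1% NP40, 5% glycerol, 1 mM DTT, 400 µg/mL BSA; complex level relative to DMSO control; three independent EMSAs.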

Assay [4] addresses T1, c-Myc/Max. The experiment in a line: Disruption of human recombinant c-Myc-Max/DNA (unknown origin) binding assessed as complex level by electrophoretic mobility shift assay relative to control. Type of assay: protein-complex assay. In a few lines: as §1
In general terms: In EMSA bound probe runs differently from free probe, usually more slowly.

The target in assay [5] is Protein max (Homo sapiens) (UniProt P61244). Nature of the assay: Binding affinity to human recombinant 15N labeled Max(S) homodimer assessed as chemical shift up to 100 uM by NMR spectroscopy.
Assay [6] addresses T1, c-Myc/Max. Nature of the assay: Binding affinity to human recombinant 15N labeled c-Myc-Max(S) heterodimer assessed as chemical shift up to 100 uM by NMR spectroscopy. It counts as protein-complex assay.
Assay [7] deals with T1, c-Myc/Max. Nature of the assay: Inhibition of heterodimerization of human recombinant His-tagged c-Myc-Max(S) compound treated for 20 mins with c-Myc and followed by added Max(S) at 3.1 to 50 uM after 30 mins by SPR analysis in presence of biotinylated E-box-containing oligonucleotides. Type of assay: protein-complex assay. A general note: SPR reads the build-up and loss of mass on a sensor chip optically.

Assay [8] concerns the target T1, c-Myc/Max. Nature of the assay: Inhibition of human recombinant His-tagged c-Myc-Max(S) heterodimer binding to DNA at 3.1 to 50 uM after 30 mins by SPR analysis in presence of biotinylated E-box-containing oligonucleotides. Type of assay: protein-complex assay.
The test system of the next assay is Daudi. The experiment in a line: Antiproliferative activity against c-Myc-overexpressing human Daudi cells after 3 days by MTT assay. It counts as functional, cell-based. Particulars: 72 h. In a few lines: (§2)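 Cells at >90% viability seeded at 2×10³ cells/well in fresh growth medium with 10-point serial dilutions of compound; 3-day incubation; viability by MTT, relative to untreated cells; each point in at least triplicate; IC50 from dose–response. HO15.19-wt-Myc are myc−/− rat fibroblasts with c-Myc restored by stable retroviral transduction.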
On the technique in general: Tetrazolium assays rely on reduction of a dye to a coloured formazan, in cell work by metabolically active cells.

The nature of assay [9]: Antiproliferative activity against human INA-6 cells after 3 days by MTT assay. Type of assay: functional, cell-based. The settings on record: INA-6, 72 h. In a few lines:
as §2

Assay [10] is described as follows: Antiproliferative activity against human IH-1 cells after 3 days by MTT assay. Type of assay: functional, cell-based. Particulars: IH-1, 72 h. A digest of the protocol: as §2
Assay [11] is described as follows: Antiproliferative activity against human H460 cells after 3 days by MTT assay. Particulars: NCI-H460, 72 h. Type of assay: functional, cell-based. A digest of the protocol:
as §2

The next assay has as its system HeLa. Nature of the assay: Antiproliferative activity against human HeLa cells after 3 days by MTT assay. Type of assay: functional, cell-based. The settings on record: 72 h. In a few lines:
as §2

The subject of the next assay is HEK293. Nature of the assay: Antiproliferative activity against human HEK293 cells after 3 days by MTT assay. Type of assay: functional, cell-based. Particulars: HEK293, 72 h. A digest of the protocol:
as §2

Assay [12] is described as follows: Antiproliferative activity against human JJN-3 cells after 3 days by MTT assay. Type of assay: functional, cell-based. Particulars: JJN-3, 72 h. In a few lines:
as §2

A short description of assay [13]: Antiproliferative activity against human ANBL-6 cells after 3 days by MTT assay. It counts as functional, cell-based. Particulars: ANBL-6, 72 h. A digest of the protocol: as §2
Assay [14] is described as follows: Antiproliferative activity against human KJON cells after 3 days by MTT assay. It counts as functional, cell-based. The settings on record: 72 h. In a few lines: as §2
The nature of assay [15]: Antiproliferative activity against human U266 cells after 3 days by MTT assay. Type of assay: functional, cell-based. Particulars: U-266, 72 h. In a few lines:
as §2

Assay [16] in a line: Antiproliferative activity against rat HO15.19-wt-Myc cells after 3 days by MTT assay. Type of assay: functional, cell-based. The settings on record: HO15.19, 72 h. A digest of the protocol: as §2
A short description of assay [17]: Cell cycle arrest in human HL60 cells assessed as accumulation at G0/G1 phase at 10 uM after 24 hrs by propidium iodide staining-based flow cytometric analysis (reference value: 31.2%). Type of assay: functional. Particulars: HL-60.
The nature of assay [18]: Cell cycle arrest in human HL60 cells assessed as accumulation at S phase at 10 uM after 24 hrs by propidium iodide staining-based flow cytometric analysis (reference value: 58.4%). Type of assay: functional. Particulars: HL-60.
Assay [19] can be described thus: Cell cycle arrest in human HL60 cells assessed as accumulation at G2/M phase at 10 uM after 24 hrs by propidium iodide staining-based flow cytometric analysis (reference value: 10.3%). It counts as functional. The settings on record: HL-60.
Assay [20] is described as follows: Cell cycle arrest in human HL60 cells assessed as accumulation at G0/G1 phase at 15 uM after 24 hrs by propidium iodide staining-based flow cytometric analysis (reference value: 31.2%). Type of assay: functional. The settings on record: HL-60.
The nature of assay [21]: Cell cycle arrest in human HL60 cells assessed as accumulation at S phase at 15 uM after 24 hrs by propidium iodide staining-based flow cytometric analysis (reference value: 58.4%). It counts as functional. Particulars: HL-60.
Assay [22] is described as follows: Cell cycle arrest in human HL60 cells assessed as accumulation at G2/M phase at 15 uM after 24 hrs by propidium iodide staining-based flow cytometric analysis (reference value: 10.3%). It counts as functional. Particulars: HL-60.
The target of assay [23] is T1, c-Myc/Max. Nature of the assay: Induction of dissociation of […]-Max in human HL60 cells at 10 to 30 uM after 6 hrs by Co-immunoprecipitation (Co-IP) assay. It counts as cell-based. The settings on record: HL-60. In a few lines:
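About 5×10⁶ HL60 cells exposed 6 h to compound or DMSO; lysed in IP buffer; 300 µg cleared lysate immunoprecipitated overnight at 4 °C with anti-Max (1:200) and protein G-Sepharose; 10% SDS-PAGE, immunoblot with anti-c-Myc 9E10 (1:1000); input lysate kept for comparison.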

In assay [24] the target is Myc proto-oncogene protein (Homo sapiens) (UniProt P01106). Nature of the assay: Inhibition of wild type c-Myc binding site (unknown origin) expressed in human HeLa cells assessed as inhibition of luciferase after 6 hrs. Type of assay: cell-based. A digest of the protocol: (§3)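 HeLa cells stably carrying a labile luciferase under a minimal promoter with triplicated c-Myc or NF-κB sites, methotrexate-amplified; 10⁶ cells seeded, next day compound for 6 h; lysates assayed in triplicate, normalised to protein, background (mutant-site line) subtracted, expressed relative to untreated cells (100%); mean ± 1 standard error.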

The target in assay [25] is Nuclear factor NF-kappa-B complex (Homo sapiens) (UniProt Q00653+P19838+Q04206). Nature of the assay: Inhibition of NFkappaB binding site (unknown origin) expressed in human HeLa cells assessed as inhibition of luciferase after 6 hrs. Type of assay: cell-based. In a few lines: as §3

The structures appear in SMILES notation. The source made the active and inactive calls. No cut-off for these calls is given here.

T1 sequence (P01106 whole entry): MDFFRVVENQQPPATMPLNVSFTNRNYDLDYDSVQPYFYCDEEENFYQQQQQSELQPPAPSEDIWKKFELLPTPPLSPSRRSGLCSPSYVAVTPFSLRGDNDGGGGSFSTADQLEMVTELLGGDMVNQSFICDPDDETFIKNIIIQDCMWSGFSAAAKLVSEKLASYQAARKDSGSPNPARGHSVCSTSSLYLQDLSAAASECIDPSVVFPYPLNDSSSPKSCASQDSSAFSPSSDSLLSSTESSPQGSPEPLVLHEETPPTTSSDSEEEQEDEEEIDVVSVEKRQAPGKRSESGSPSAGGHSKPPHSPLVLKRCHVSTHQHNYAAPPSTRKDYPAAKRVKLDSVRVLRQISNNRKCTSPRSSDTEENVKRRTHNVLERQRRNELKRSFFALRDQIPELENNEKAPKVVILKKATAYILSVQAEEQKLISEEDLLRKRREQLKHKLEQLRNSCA
T1 sequence (P61244 whole entry): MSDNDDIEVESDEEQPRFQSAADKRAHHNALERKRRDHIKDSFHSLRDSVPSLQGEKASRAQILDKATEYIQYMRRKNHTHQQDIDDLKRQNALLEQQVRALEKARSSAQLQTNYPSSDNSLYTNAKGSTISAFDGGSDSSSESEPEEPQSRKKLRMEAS
Sequence of Myc proto-oncogene protein (Homo sapiens) (P01106 whole entry): as the sequence (P01106 whole entry) above
Sequence of Protein max (Homo sapiens) (P61244 whole entry): as the sequence (P61244 whole entry) above
Sequence of Nuclear factor NF-kappa-B complex (Homo sapiens) (P19838 whole entry, looked up): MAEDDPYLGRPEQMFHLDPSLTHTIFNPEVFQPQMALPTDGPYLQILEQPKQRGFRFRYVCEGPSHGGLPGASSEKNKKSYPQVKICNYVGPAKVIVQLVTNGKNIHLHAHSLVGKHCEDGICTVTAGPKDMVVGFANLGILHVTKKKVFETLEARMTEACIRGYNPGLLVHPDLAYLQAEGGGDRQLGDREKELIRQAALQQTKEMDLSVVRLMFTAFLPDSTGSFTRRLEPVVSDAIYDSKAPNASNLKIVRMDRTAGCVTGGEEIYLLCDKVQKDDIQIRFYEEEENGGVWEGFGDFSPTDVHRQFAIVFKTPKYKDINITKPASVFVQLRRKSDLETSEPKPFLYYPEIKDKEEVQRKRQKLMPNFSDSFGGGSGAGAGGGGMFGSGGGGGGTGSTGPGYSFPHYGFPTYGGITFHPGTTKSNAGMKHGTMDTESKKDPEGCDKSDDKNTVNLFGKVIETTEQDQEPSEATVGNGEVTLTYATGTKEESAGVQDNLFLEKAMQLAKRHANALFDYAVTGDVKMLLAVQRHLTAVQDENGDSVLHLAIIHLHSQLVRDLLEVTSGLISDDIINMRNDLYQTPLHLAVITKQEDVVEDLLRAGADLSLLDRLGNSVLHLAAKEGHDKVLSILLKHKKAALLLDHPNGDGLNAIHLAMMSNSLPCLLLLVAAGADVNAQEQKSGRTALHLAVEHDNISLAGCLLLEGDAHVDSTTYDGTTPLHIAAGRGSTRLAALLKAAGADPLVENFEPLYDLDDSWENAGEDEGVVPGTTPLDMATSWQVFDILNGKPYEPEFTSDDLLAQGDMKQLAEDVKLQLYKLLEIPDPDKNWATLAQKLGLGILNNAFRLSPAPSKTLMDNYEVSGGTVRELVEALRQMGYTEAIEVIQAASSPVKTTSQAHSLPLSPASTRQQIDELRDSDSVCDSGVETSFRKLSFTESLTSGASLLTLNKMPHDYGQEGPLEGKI
Sequence of Nuclear factor NF-kappa-B complex (Homo sapiens) (Q00653 whole entry, looked up): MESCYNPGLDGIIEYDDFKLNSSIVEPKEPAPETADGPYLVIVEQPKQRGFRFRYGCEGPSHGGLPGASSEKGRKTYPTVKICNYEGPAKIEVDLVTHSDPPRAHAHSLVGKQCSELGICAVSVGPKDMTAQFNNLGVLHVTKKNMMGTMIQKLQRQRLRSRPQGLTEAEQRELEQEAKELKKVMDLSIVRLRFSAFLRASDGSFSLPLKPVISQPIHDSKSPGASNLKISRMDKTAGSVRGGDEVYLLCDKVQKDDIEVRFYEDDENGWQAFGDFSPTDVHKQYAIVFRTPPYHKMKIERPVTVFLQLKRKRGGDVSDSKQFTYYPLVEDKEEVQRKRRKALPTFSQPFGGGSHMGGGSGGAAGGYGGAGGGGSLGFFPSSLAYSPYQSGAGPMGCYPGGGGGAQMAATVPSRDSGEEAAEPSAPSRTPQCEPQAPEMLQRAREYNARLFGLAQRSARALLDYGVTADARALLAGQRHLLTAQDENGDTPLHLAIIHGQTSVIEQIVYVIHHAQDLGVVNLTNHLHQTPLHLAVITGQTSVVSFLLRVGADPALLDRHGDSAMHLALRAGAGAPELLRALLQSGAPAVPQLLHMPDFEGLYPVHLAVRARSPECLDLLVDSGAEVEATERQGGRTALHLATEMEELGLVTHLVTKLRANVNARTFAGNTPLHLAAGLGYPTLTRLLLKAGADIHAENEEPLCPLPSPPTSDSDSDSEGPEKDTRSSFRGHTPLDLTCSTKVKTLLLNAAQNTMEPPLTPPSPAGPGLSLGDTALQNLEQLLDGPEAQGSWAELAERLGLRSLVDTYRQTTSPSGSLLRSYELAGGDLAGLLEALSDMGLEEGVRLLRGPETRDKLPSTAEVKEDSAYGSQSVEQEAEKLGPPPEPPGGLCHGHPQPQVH
Sequence of Nuclear factor NF-kappa-B complex (Homo sapiens) (Q04206 whole entry, looked up): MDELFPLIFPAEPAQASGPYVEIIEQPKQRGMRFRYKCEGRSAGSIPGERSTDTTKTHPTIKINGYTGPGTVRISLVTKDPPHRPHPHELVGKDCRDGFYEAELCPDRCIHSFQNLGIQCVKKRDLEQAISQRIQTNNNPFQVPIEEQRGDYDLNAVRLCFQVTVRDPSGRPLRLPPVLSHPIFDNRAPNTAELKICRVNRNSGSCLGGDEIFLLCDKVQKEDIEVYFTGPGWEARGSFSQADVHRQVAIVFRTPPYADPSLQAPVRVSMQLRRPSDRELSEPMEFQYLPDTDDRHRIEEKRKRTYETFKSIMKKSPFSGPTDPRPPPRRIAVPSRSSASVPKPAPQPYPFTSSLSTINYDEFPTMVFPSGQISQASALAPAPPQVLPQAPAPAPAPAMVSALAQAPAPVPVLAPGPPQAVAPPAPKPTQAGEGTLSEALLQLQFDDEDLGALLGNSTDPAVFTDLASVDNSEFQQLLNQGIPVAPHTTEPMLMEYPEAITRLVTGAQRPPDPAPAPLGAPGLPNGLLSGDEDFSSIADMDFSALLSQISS

As to `O=[N+]([O-])c1ccc(Nc2ccccc2-c2ccccc2)c2nonc12`, the Ratio in the assay with NCI-H460 was found to be 1.4. The inhibition entry at c-Myc/Max [1] and on c-Myc/Max [2] was “Active” in each case.

With `CC(C)COc1cc(C(=O)O)ccc1NC(=O)c1ccc([N+](=O)[O-])c(OCc2cccc3ccccc23)c1`, the Activity was found to be 0% on c-Myc/Max [3]; 51.4% in assay [17]; 47.9% in assay [18]; 0.77% in assay [19]; 71% in assay [20]; 23.3% in [21]. In addition, in assay [22], the Activity worked out at 5.64%. Further, the IC50 (usually the concentration that inhibits the measured activity by half) on c-Myc/Max [4] worked out at 11.6 µM; in the assay on Daudi it was 9.5 µM; in assay [9], 18.1 µM; in assay [10], 20.6 µM; in assay [11] it was 15.9 µM; in the assay on HeLa it was 10.8 µM. Further, the IC50 was 10.4 µM in the assay with HEK293; 15.7 µM in assay [12]; 35.6 µM in assay [13]; 23 µM in [14]; 46 µM in [15]; 14.1 µM in assay [16]. In addition, the outcome (in [5]; on c-Myc/Max [23]) was inactive. For the same molecule, on c-Myc/Max [6], the Kd (as a rule, the constant that tells how readily two partners part at equilibrium) came to 13 µM. In addition, the inhibition result at c-Myc/Max [7] and at c-Myc/Max [8] was “Active” in each case. For the same molecule, the inhibition entry in assay [24] was “Dose-dependent effect”. Besides, in [25], the inhibition result is “inactive”.
